# From article PMC9512414 (International Journal of Nanomedicine, 2022)
# Tested on: lung tumor
# Experiment: 18F-FDG PET imaging of Kras metastatic lung cancer patients
# Format: in vivo
# Details: Kras metastatic patients (Stage IV), in relation to control groups
# Summary of the method: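 Patients had 18F-FDG PET/CT at baseline before combined test treatment, after three treatment cycles (interim), and after treatment ended (late). Each patient had at least two scans. Images were reconstructed by ordered subset expectation maximization with six iterations and 12 subsets.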
molecule,measurement,value
"Daclizumab: FDA-approved drug, CD25 inhibitor (antibody, chains of the INN, looked up, V domains shown) VH: QVQLVQSGAEVKKPGSSVKVSCKASGYTFTSYRMHWVRQAPGQGLEWIGYINPSTGYTEYNQKFKDKATITADESTNTAYMELSSLRSEDTAVYYCARGGGVFDYWGQGTLVTVSS VL: DIQMTQSPSTLSASVGDRVTITCSASSSISYMHWYQQKPGKAPKLLIYTTSNLASGVPARFSGSGSGTEFTLTISSLQPDDFATYYCHQRSTYPLTFGQGTKVEVK",tumor burden by comparative 18F-FDG PET imaging,lower tumor burden
